Measured values taken from article PMC9126795 (eBioMedicine, 2022).
Like-named read-outs stand apart in the source and are kept apart here.

Key:
[1] = format: in vivo, human
In short: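 Cirrhosis patients (3 per dose level) received a single 4 h IV infusion on Day −7 before the first cycle. Cmax, Tmax, t1/2 and AUC were derived by non-compartmental analysis, with the last concentration extrapolated assuming constant elimination.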

[2] = system: patients with HCV and HBV liver cirrhosis; assay: Ishak; format: in vivo, human
In short: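 Liver biopsies were taken at screening (baseline) and within 2 weeks of the final dose of 280 mg/m²/4 h IV twice weekly for 12 weeks. Three independent pathologists scored slides blinded, using Knodell scoring and Ishak-modified HAI for necroinflammation and fibrosis stage. Thirteen of 15 patients were evaluable; one was excluded for poor sample quality and one discontinued.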

[3] = system: patients with HCV and HBV liver cirrhosis; assay: Liver stiffness measure; format: in vivo, human; conditions: 12 weeks
In short: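 Liver stiffness was measured by FibroScan at baseline and 12 weeks post-treatment in cirrhosis patients. Dosing was 280 mg/m² test compound by 4 h IV infusion twice weekly for 12 weeks. Thirteen patients were analysed, and the change relative to baseline was computed, including the ≥10% decrease subset among Child–Pugh B patients.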

[4] = system: patients with HCV and HBV liver cirrhosis; assay: Collagen proportionate area; format: in vivo, human; conditions: baseline vs 12 weeks after PRI-724 administration, 280 mg/m^2/4 h
[5] = system: patients with HCV and HBV liver cirrhosis; assay: Serum fibrosis markers; format: in vivo, human; conditions: before vs 12 weeks after PRI-724 administration
In short: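 As an exploratory endpoint, serum hyaluronic acid and type IV collagen type S were measured before and 12 weeks after a course of 280 mg/m² test compound (4 h IV infusion, twice weekly, 12 weeks). Subjects were patients with HCV/HBV cirrhosis, and mean levels were compared.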

[6] = system: murine models of liver fibrosis; conditions: due to hepatic stellate cell inactivation and macrophage migration; cited from earlier work
[7] = 280mg/m^2/4 h, 12 weeks, 13 patients

PRI-724
PRI-724 AUC 0-24h ([1]; 140 mg/m^2/4h, Max): 4660 ng·h/mL
PRI-724 Cmax ([1]; 140 mg/m^2/4h, Max): 1520 ng/mL
PRI-724 Tmax ([1]; 140 mg/m^2/4h, Max): 4 h
PRI-724 AUC 0-24h ([1]; 140 mg/m^2/4h, Mean): 3740 ng·h/mL
PRI-724 Cmax ([1]; 140 mg/m^2/4h, Mean): 1150 ng/mL
PRI-724 AUC 0-24h ([1]; 140 mg/m^2/4h, Median): 3770 ng·h/mL
PRI-724 Cmax ([1]; 140 mg/m^2/4h, Median): 1030 ng/mL
PRI-724 AUC 0-24h ([1]; 140 mg/m^2/4h, Min): 2790 ng·h/mL
PRI-724 Cmax ([1]; 140 mg/m^2/4h, Min): 888 ng/mL
PRI-724 Tmax ([1]; 140 mg/m^2/4h, Min): 1 h
PRI-724 AUC 0-24h ([1]; 280 mg/m^2/4h, Max): 7500 ng·h/mL
PRI-724 Cmax ([1]; 280 mg/m^2/4h, Max): 2590 ng/mL
PRI-724 Tmax ([1]; 280 mg/m^2/4h, Max): 4 h
PRI-724 AUC 0-24h ([1]; 280 mg/m^2/4h, Mean): 5700 ng·h/mL
PRI-724 Cmax ([1]; 280 mg/m^2/4h, Mean): 1710 ng/mL
PRI-724 AUC 0-24h ([1]; 280 mg/m^2/4h, Median): 5960 ng·h/mL
PRI-724 Cmax ([1]; 280 mg/m^2/4h, Median): 1780 ng/mL
PRI-724 AUC 0-24h ([1]; 280 mg/m^2/4h, Min): 2650 ng·h/mL
PRI-724 Cmax ([1]; 280 mg/m^2/4h, Min): 757 ng/mL
PRI-724 Tmax ([1]; 280 mg/m^2/4h, Min): 1 h
PRI-724 AUC 0-24h ([1]; 380 mg/m^2/4h, Max): 16000 ng·h/mL
PRI-724 Cmax ([1]; 380 mg/m^2/4h, Max): 4730 ng/mL
PRI-724 Tmax ([1]; 380 mg/m^2/4h, Max): 4 h
PRI-724 AUC 0-24h ([1]; 380 mg/m^2/4h, Mean): 11800 ng·h/mL
PRI-724 Cmax ([1]; 380 mg/m^2/4h, Mean): 3530 ng/mL
PRI-724 AUC 0-24h ([1]; 380 mg/m^2/4h, Median): 11900 ng·h/mL
PRI-724 Cmax ([1]; 380 mg/m^2/4h, Median): 3540 ng/mL
PRI-724 AUC 0-24h ([1]; 380 mg/m^2/4h, Min): 7940 ng·h/mL
PRI-724 Cmax ([1]; 380 mg/m^2/4h, Min): 2590 ng/mL
PRI-724 Tmax ([1]; 380 mg/m^2/4h, Min): 1 h
Patients with change in Fibrosis score from baseline of 0 [2, 7]: 6
Patients with change in Fibrosis score from baseline of 1 [2, 7]: 3
Patients with change in Fibrosis score from baseline of 2 [2, 7]: 1
Patients with change in Fibrosis score from baseline of -1 [2, 7]: 1
Patients with change in Fibrosis score from baseline of -2 [2, 7]: 2
Patients with change in Necroinflammatory score from baseline of 0 [2, 7]: 5
Patients with change in Necroinflammatory score from baseline of 1 [2, 7]: 2
Patients with change in Necroinflammatory score from baseline of 2 [2, 7]: 2
Patients with change in Necroinflammatory score from baseline of -1 [2, 7]: 2
Patients with change in Necroinflammatory score from baseline of -2 [2, 7]: 2
Mean activity score ([2]; after 12-week PRI-724 administration): No change was observed
Patients with CP class B whose LSM decreased by ≥10% relative to baseline [3]: four of six patients
Collagen proportionate area of the whole liver tissue [4]: no statistically significant change was observed
Serum M2BPGi, mean level [5]: lower relative to baseline levels but not statistically significant
Serum hyaluronic acid, mean level [5]: no difference in mean levels
Serum procollagen III peptide, mean level [5]: lower relative to baseline levels but not statistically significant
Serum type IV collagen type S, mean level [5]: no difference in mean levels
Anti-fibrotic effect [6]: exhibits anti-fibrotic effects
